The subject of one assay is HL-60. Description: Cytotoxicity against human HL60 cells after 72 hrs by MTT assay. Format: functional, cell-based. Conditions: HL-60, 72 h. The procedure, abridged: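 Leukemia cells seeded in 96-well plates and exposed in triplicate to graded compound concentrations for 72 h at 37 °C. Viability was read by MTT. IC50 was derived by the Logit method from at least three independent experiments.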
In general terms: Tetrazolium dyes change colour on reduction, which living cells bring about.

The target in assay [1] is DNA topoisomerase 2-alpha (Homo sapiens) (UniProt P11388). Description: Inhibition of DNA topoisomerase 2 alpha assessed as ATP-dependent decatenation of DNA in cell free system.
Sequence of DNA topoisomerase 2-alpha (Homo sapiens) (P11388 whole entry): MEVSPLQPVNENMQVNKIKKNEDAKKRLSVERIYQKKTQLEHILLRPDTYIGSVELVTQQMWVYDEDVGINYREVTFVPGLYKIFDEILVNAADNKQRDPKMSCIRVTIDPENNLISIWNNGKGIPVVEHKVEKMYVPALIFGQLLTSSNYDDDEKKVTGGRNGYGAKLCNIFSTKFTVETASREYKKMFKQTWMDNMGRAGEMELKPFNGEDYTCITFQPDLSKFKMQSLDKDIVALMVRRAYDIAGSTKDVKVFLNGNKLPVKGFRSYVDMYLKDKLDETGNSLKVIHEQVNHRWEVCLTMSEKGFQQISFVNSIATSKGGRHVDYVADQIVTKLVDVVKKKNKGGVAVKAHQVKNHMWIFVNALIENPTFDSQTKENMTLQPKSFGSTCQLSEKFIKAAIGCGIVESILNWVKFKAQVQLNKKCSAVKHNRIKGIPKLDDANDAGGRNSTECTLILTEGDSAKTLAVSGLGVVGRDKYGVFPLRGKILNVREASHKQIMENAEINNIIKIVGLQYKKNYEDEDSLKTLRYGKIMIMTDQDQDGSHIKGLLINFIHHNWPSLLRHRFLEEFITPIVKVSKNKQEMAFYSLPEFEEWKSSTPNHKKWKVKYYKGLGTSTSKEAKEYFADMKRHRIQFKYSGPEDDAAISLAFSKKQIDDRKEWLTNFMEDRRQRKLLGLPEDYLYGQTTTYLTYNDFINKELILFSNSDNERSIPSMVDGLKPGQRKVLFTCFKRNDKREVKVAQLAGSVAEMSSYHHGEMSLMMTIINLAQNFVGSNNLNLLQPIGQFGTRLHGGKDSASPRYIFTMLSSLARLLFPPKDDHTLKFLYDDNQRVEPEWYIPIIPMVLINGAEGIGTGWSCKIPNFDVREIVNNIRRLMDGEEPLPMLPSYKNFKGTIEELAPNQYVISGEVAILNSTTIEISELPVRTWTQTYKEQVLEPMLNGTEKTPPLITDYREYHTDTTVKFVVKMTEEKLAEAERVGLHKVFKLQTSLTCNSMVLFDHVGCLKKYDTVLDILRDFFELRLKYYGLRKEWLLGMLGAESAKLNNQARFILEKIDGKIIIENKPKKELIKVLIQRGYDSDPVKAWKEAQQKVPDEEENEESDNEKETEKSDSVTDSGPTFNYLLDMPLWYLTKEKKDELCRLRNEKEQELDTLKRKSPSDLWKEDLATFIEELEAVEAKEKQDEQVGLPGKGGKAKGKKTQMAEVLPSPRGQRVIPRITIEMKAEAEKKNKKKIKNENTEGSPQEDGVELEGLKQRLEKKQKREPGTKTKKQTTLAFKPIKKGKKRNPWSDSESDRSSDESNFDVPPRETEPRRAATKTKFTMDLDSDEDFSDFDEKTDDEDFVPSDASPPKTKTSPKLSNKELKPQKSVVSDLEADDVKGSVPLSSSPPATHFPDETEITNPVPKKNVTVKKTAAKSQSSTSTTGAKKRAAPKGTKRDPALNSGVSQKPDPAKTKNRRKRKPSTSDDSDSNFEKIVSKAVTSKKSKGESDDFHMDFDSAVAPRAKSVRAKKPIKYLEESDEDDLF
For the next assay, the system named is MDA-MB-231. The experiment in a line: Cytotoxicity against human MDA-MB-231 cells after 72 hrs by MTT assay. Format: functional, cell-based. To be noted: MDA-MB-231, 72 h.
For another assay, the system named is KB. Description: Cytotoxicity against human KB cells after 72 hrs by MTT assay. Format: functional, cell-based.

The source made the active and inactive calls. The rule behind the calls is not given here.

As for `CC(=O)Oc1cc(C)cc2c1C(=O)c1c(OC(C)=O)cc(O[C@@H]3O[C@@H](C)[C@H](OC(C)=O)[C@@H](OC(C)=O)[C@H]3OC(C)=O)cc1C2OC(C)=O` (mixture of isomers), the half-maximal inhibitory concentration (IC50) in the assay with HL-60 was 1.5 µM; in the assay with MDA-MB-231, 1.7 µM; in the assay with KB, 1.1 µM. Moreover, the inhibition entry in assay [1] is “Active”.
For `CC(=O)O[C@@H]1[C@@H](O)[C@@H](OC(C)=O)[C@H](Oc2cc(O)c3c(c2)C(=O)c2cc(C)cc(O)c2C3=O)O[C@H]1C`, the IC50 with HL-60, with MDA-MB-231 and in the assay on KB was greater than 20 µM in each case.
With `CC(=O)OC1c2cc(C)cc(O)c2C(=O)c2c(O)cc(O[C@@H]3O[C@@H](C)[C@H](O)[C@@H](OC(C)=O)[C@H]3OC(C)=O)cc21` (mixture of isomers), the concentration for half-maximal inhibition (IC50) in the assay on HL-60 worked out at 0.8 µM; in the assay on MDA-MB-231, 0.4 µM; with KB it was 0.3 µM.
For `CCCC(=O)O[C@@H]1[C@@H](O)[C@H](C)O[C@@H](Oc2cc(O)c3c(c2)C(=O)c2cc(C)cc(O)c2C3=O)[C@@H]1OC(=O)CCC`, in that order: greater than 20 µM, greater than 20 µM and greater than 20 µM.
As to `CC(=O)O[C@@H]1[C@@H](O)[C@H](C)O[C@@H](Oc2cc(O)c3c(c2)C(=O)c2cc(C)cc(O)c2C3=O)[C@@H]1OC(C)=O`, the IC50 in the assay with HL-60 is 3.6 µM; in the assay with MDA-MB-231, greater than 20 µM; with KB it was 1.1 µM. The inhibition entry in assay [1] was “Active”.
In the case of `CC(=O)O[C@@H]1[C@@H](OC(C)=O)[C@@H](O)[C@H](Oc2cc(O)c3c(c2)C(=O)c2cc(C)cc(O)c2C3=O)O[C@H]1C`, the IC50 in the assay on HL-60 was greater than 20 µM; in the assay on MDA-MB-231 it was 1.2 µM; in the assay on KB, greater than 20 µM.
Turning to `CC(=O)O[C@@H]1[C@@H](O[C@@H]2O[C@@H](C)[C@H](O)[C@@H](OC(C)=O)[C@H]2OC(C)=O)[C@H](C)O[C@@H](Oc2cc(O)c3c(c2)C(=O)c2cc(C)cc(O)c2C3=O)[C@@H]1OC(C)=O`, the figures for the 50% inhibitory concentration (IC50) with HL-60, with MDA-MB-231 and in the assay with KB were 11.8 µM, greater than 20 µM and 8.3 µM, respectively. Also, in assay [1], the inhibition result was “Active”.
Regarding `Cc1cc(O)c2c(c1)C(=O)c1cc(O)cc(O)c1C2=O` [EMODIN], the concentration for half-maximal inhibition (IC50) in the assay on HL-60, in the assay on MDA-MB-231 and in the assay on KB was greater than 20 µM each time.
Take `CC(=O)O[C@@H]1[C@@H](O)[C@@H](O)[C@H](Oc2cc(O)c3c(c2)C(=O)c2cc(C)cc(O)c2C3=O)O[C@H]1C`: the half-inhibitory concentration (IC50) was greater than 20 µM in the assay with HL-60, 7.9 µM in the assay with MDA-MB-231 and greater than 20 µM in the assay with KB. Besides, the inhibition result in assay [1] is “Active”.
With `COc1cc(C)cc2c1C(=O)c1c(OC)cc(O[C@@H]3O[C@@H](C)[C@H](O)[C@@H](OC(C)=O)[C@H]3OC(C)=O)cc1C2=O`, the half-maximal inhibitory concentration (IC50) with HL-60, in the assay with MDA-MB-231 and in the assay with KB was greater than 20 µM throughout.

By IC50 is commonly meant the point on the concentration scale where inhibition reaches its midpoint. Read a low IC50 as higher potency.

The values above are taken from ChEMBL document CHEMBL1177676, “Synthesis and biological evaluation of cytotoxic activity of novel anthracene L-rhamnopyranosides” (Bioorg Med Chem, 2010).
